ERp5 inh: ERp5 (human) disulfide isomerase inhibition | Q15084 | ERp5 insulin aggregation, absorbance 650 nm, 90 min | inhibition, % at 9.99 µM | 350,000 compounds, 0.05% hits | AID 651711;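 active means mean replicate inhibition above about 25%, with every replicate also reaching it, limit read from the data, passing the limit was not always enough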
AF4-AF9 inh: blocks AF4 peptide binding to human AF9; P42568; AlphaScreen, biotin-AF4 peptide binding to FLAG-AF9; inhibition, % at 10 µM; 350,000 compounds, 0.47% hits;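 active means every replicate reaching a set inhibition limit, whatever the replicate mean, cut at about 25% in these data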;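 further: 0% = plate neutral control median and 100% = total signal loss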
FN deposition inh: fibronectin deposition inhibition; AH1F fibroblasts, Alexa488-fibronectin deposition fluorescence, overnight; inhibition, % at 12.6 µM; 350,000 compounds, 0.086% hits; AID 743247;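 active means mean inhibition across replicates of 30% or more, regardless of how many single replicates reach that level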;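 further: positive control wells lacked labelled fibronectin entirely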
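Assay system: AH1F fibroblasts assembling fluorescent fibronectin matrix; Amount: 10000 AH1F cells per well; Buffer or medium: DMEM, 2% serum; Probe or stimulus: Alexa488-fibronectin, 24 nM final in well; Doses: single compound dose, delivered by pin transfer; Incubation: 1 h adhesion, overnight exposure; Measured by: fluorescence 485/525 nm; Read-out: fibronectin deposition inhibition.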
SIRT5 inh: sirtuin-5 (human) deacylase inhibition; Q9NXA8; Purified SirT5, succinyl-peptide AMC, trypsin-coupled fluorescence; inhibition, % at 15 µM; 330,000 compounds, 1.1% hits; AID 652115; in the data active means inhibition above about 15%
PDI turbidity: inhibitors of human protein disulfide isomerase; PDI insulin aggregation turbidity, A650, 90 min; 350,000 compounds, 0.052% hits; inhibition, % at 10 µM; P07237;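 active means mean inhibition across replicates of 30% or more, whatever share of single replicates reach that level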
Target sequence (P07237 whole entry, looked up): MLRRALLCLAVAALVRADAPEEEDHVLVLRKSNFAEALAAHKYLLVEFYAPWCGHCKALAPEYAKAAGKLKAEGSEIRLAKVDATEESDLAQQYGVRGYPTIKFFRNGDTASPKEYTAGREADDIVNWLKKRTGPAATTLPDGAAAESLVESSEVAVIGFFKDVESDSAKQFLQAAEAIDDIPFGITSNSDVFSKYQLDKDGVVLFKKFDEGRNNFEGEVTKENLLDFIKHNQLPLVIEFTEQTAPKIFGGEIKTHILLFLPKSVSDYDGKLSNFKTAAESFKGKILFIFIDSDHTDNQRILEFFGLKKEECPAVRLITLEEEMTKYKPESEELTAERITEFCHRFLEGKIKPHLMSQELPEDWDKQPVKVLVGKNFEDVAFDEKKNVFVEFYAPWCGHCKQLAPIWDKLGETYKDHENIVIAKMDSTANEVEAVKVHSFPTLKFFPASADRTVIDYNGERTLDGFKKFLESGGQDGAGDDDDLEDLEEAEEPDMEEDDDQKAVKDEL
An asterisk follows results filed as active; ? = inconclusive; nt = no result shown. Hits are enriched below; roughly 1.3% of the tested compounds scored in any of these assays.

SMILES	ERp5 inh	AF4-AF9 inh	FN deposition inh	SIRT5 inh	PDI turbidity
Cc1csc2nc3cc(C(N)=O)ccc3c(=O)n12	2	55*	nt	-7	-2
CC(C)c1cccc(C(C)C)c1NC(=O)CCl	-2	1	1	16*	-13
Cc1cc(/C=C2\SC(=S)N(C)C2=O)c(C)n1-c1ccccc1O	-3	3	-16	0	0
COCC(=O)Nc1ccc2c(c1)C(=O)N(C)C[C@@H](OC)[C@H](C)CN(CCc1ccccc1)[C@H](C)CO2	1	6	-5	1	nt
COc1ccc(-c2csc3nc(C(C)C)oc(=O)c23)cc1OC	5	0	-5	24*	1
Cc1cc(N2CCN(C)CC2)nc2ccc(NC(=S)NCc3cccs3)cc12	0	nt	5	-4	4
CN(c1ccc(C(=O)Nc2ccc(F)cc2F)cc1)S(=O)(=O)c1ccccc1	-3	-5	nt	-2	5
O=C1O[C@@H](c2ccccc2)[C@@H](c2ccccc2)N2[C@@H](c3ccc(OCCO)cc3)[C@]3(C(=O)Nc4ccc(C#CCCO)cc43)[C@@H](C(=O)N3CCN(c4ncccn4)CC3)[C@H]12	-2	1	nt	-4	nt
CCOC(=O)c1ccc(S(=O)(=O)NC2CCC(C)CC2)cc1 (stereo unspecified)	0	-4	-10	21*	-6
[N-]=C=C1C(=O)NC(=O)C([n+]2ccc(-c3ccncc3)cc2)C1c1ccccc1C(F)(F)F (stereo unspecified)	3	-1	5	-4	-2
COc1ccc(OC)c(NC(=O)Nc2nc(C(N)CCc3ccccc3)cs2)c1 (stereo unspecified)	2	28*	nt	nt	20
Cc1c(C#N)c(N)nc(Cl)c1C#N	11	0	-6	nt	1
COc1cccc(OCc2cc(C(=O)N3CCNC(=O)C3Cc3ccccc3)no2)c1 (stereo unspecified)	2	2	1	0	3
C[C@@H](NC(=O)C[C@H]1CC[C@H](NC(=O)C2CC2)[C@@H](CO)O1)c1ccccc1	-2	-2	-5	17*	nt
CCC(C)n1nnc2c(=O)oc3ccccc3c21 (stereo unspecified)	6	8	nt	-3	-1
O=C(Nc1ccccc1)N1C[C@@H]2N[C@H](C1)C2c1ccc(-c2ccccc2)cc1 (stereo partly specified)	9	5	5	3	nt
CCC1CCCCN1CCCNC(=O)Cn1cnc2sc(C)c(S(=O)(=O)N3CCC(C)CC3)c2c1=O (stereo unspecified)	9	0	-3	17*	-12
Cc1ccc(SCC(=O)OCC(=O)NCc2cccs2)cc1	0	-3	0	8	-4
O=C(Nc1ccncc1)Nc1cccc(C(F)(F)F)c1	8	-8	-8	-1	-4
O=C(c1ccco1)N1CCCN(Cc2nc(-c3cccs3)no2)CC1	?	0	0	21*	6
O=C(Nc1ccc(-c2ccccc2)cc1)[C@@H]1[C@@H](CO)[C@@H]2Cn3c(cccc3=O)[C@@H]2N1CC1CCCC1	-2	13	nt	15*	nt
CCN1C(=O)[C@H]2[C@@H](c3ccc(-c4cccc(Cl)c4)cc3)N[C@@](CC(C)C)(C(=O)OC)[C@H]2C1=O	-6	-3	-8	nt	3
Cc1noc(C)c1COc1ccc(C(=O)N2CCN(S(=O)(=O)c3cccc(F)c3)CC2)cc1	6	-5	6	28*	-3
O=C(CCl)Nc1nc(-c2ccco2)c(-c2ccco2)s1	8	8	-15	0	62*
C[C@@H]1CN([C@@H](C)CO)C(=O)c2cc(NS(=O)(=O)c3ccccc3)ccc2O[C@@H]1CN(C)CC1CCCCC1	2	-1	nt	25*	nt
SMILES	ERp5 inh	AF4-AF9 inh	FN deposition inh	SIRT5 inh	PDI turbidity
O=C(NNc1nc(N2CCOCC2)nc(N2CCOCC2)n1)Nc1ccc(Cl)cc1	5	2	-1	15*	nt
O=C(Cc1cccc(C(F)(F)F)c1)Nc1ccccc1	1	-2	1	-2	2
CCN1CCN(c2ccc(S(=O)(=O)N3CCCCC3)cc2NC(=O)/C=C/c2ccc([N+](=O)[O-])cc2)CC1	3	14	5	14	-6
CC(C)C#Cc1cnc2c(c1)C(=O)N([C@H](C)CO)C[C@H](C)[C@@H](CN(C)C(=O)CN1CCOCC1)O2	-9	-5	8	39*	nt
CCN(C(=S)NC(=O)C1CCCC1)C1CCCCC1	-6	3	-2	-1	6
C[C@@H]1CN([C@H](C)CO)C(=O)CCCn2cc(nn2)CO[C@@H]1CN(C)S(=O)(=O)c1ccc(F)cc1	-1	-1	3	0	nt
O=C(/C=C/c1ccc(-c2ccc(F)cc2)o1)N1CCCC1	2	8	5	21*	-5
NC1(C(=O)O)CSSC1	-6	48*	-5	-3	7
C[C@@H]1CN([C@H](C)CO)S(=O)(=O)c2ccc(-c3ccccc3)cc2O[C@H]1CN(C)C(=O)c1ccc2c(c1)OCO2	1	2	nt	2	nt
C/C(N)=C(/C#N)C(=O)CSc1nnc(Nc2ccccc2)s1	-1	0	-6	18*	9
Cc1csc2c(SCC(=O)NNS(=O)(=O)c3cccc(C(F)(F)F)c3)ncnc12	6	-4	1	-1	-2
CC(C)c1ccc(NC(=S)NN2CCN(C)CC2)cc1	3	-3	0	0	-6
C[C@H](CO)N1C[C@H](C)[C@@H](CN(C)S(=O)(=O)c2ccc(F)cc2)Oc2cc(-c3cccc(F)c3)ccc2S1(=O)=O	10	-4	-1	17*	nt
CC(C)CC#Cc1ccc2c(c1)O[C@@H](CN(C)C(=O)NC1CCCC1)[C@H](C)CN([C@@H](C)CO)S2(=O)=O	3	4	-8	16*	nt
Clc1ccc(SCc2cn3ccccc3n2)cc1	7	-6	-4	58*	-3
COc1ccc(NS(=O)(=O)c2ccc(NC(=O)c3ccccc3Br)cc2)nn1	-3	-1	0	-3	10
O=C(C[C@@H]1C[C@@H]2c3cc(NC(=O)NC4CCCCC4)ccc3O[C@@H]2[C@H](CO)O1)NCCc1ccccc1	1	-5	nt	26*	nt
CC(=O)Nc1cc(-c2ccc(N3CCN(C)CC3)cc2)cn2c(-c3ccc(F)c(Cl)c3)cnc12	5	27*	-7	-3	-9
CCOC(=O)c1c(C)[nH]c(C)c1C(=O)COC(=O)c1cc2ccccc2cc1OC	nt	nt	-6	nt	-2
CC(C)(C)c1nc2ccccc2c2nnc(SCC(=O)Nc3nccs3)n12	nt	nt	4	nt	13
COc1cc(/C=C2/CC/C(=C/c3ccc(O)c(OC)c3)C2=O)ccc1O	2	nt	7	-1	0
COc1ccc(N2CCN(C3CCCN(S(=O)(=O)c4ccccc4)C3)CC2)cc1 (stereo unspecified)	-6	6	1	-1	-11
COc1ccc(NC(=O)NC2(C(=O)N3CCN(C)CC3)CCCCC2)cc1	2	-3	0	0	-13
CC1(NCc2ccc(Cl)cc2)COP(=O)(NCc2ccccc2)OC1 (stereo unspecified)	-5	2	3	16*	1
CC(C)OC(=O)C[N+](C)(C)CCN1C(=O)C2C(c3ccccc3)C=CC(c3ccccc3)C2C1=O (stereo unspecified)	-3	2	0	26*	4
C[C@H](CO)N1C[C@H](C)[C@@H](CN(C)S(=O)(=O)c2ccccc2)Oc2ccc(NC(=O)CCCCCC(=O)Nc3ccccc3N)cc2C1=O	-4	-4	nt	19*	nt
